Data from ChEMBL document CHEMBL4020721 (Eur J Med Chem, 2017).

Key:
[1] = target: Platelet-derived growth factor receptor alpha (Homo sapiens, UniProt P16234); test: Inhibition of PDGFRalpha (unknown origin) using FAM-labeled peptide as substrate preincubated for 5 to 10 mins followed by substrate/ATP addition measured after 30 to 60 mins by mobility shift assay
How it was run: (§1)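 Caliper mobility-shift assay with FAM-labeled peptide substrate. Buffer: 50 mM HEPES pH 7.5, 0.0015% Brij-35, 10 mM MgCl2, 2 mM DTT, with kinase-specific enzyme levels. […] Incubation was 30-60 min at 28°C, stopped with EDTA buffer. Read-out was % conversion.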

[2] = Drug recovery in human liver microsomes at 1 uM measured after 30 mins by LC-MS/MS analysis; assay type: ADME, microsome; settings: liver microsomes, read-out: Drug recovery
How it was run: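 Liver microsomes (0.5 mg/ml) were incubated with 1 µM compound at 37°C in 100 mM phosphate buffer pH 7.4 without NADPH for 30 min. Reactions were quenched with acetonitrile/tinidazole internal standard and analysed by LC-MS/MS. Recovery (%) was taken from the compound/internal standard peak area ratio.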

[3] = target: Epidermal growth factor receptor (Homo sapiens, UniProt P00533, T790M); test: Inhibition of EGFR T790M mutant (unknown origin) using FAM-labeled peptide as substrate preincubated for 5 to 10 mins followed by substrate/ATP addition measured after 30 to 60 mins by mobility shift assay; how it was run: as §1
Chain of Epidermal growth factor receptor (Homo sapiens, UniProt P00533, T790M) (P00533 25-1210 T790M limits assumed): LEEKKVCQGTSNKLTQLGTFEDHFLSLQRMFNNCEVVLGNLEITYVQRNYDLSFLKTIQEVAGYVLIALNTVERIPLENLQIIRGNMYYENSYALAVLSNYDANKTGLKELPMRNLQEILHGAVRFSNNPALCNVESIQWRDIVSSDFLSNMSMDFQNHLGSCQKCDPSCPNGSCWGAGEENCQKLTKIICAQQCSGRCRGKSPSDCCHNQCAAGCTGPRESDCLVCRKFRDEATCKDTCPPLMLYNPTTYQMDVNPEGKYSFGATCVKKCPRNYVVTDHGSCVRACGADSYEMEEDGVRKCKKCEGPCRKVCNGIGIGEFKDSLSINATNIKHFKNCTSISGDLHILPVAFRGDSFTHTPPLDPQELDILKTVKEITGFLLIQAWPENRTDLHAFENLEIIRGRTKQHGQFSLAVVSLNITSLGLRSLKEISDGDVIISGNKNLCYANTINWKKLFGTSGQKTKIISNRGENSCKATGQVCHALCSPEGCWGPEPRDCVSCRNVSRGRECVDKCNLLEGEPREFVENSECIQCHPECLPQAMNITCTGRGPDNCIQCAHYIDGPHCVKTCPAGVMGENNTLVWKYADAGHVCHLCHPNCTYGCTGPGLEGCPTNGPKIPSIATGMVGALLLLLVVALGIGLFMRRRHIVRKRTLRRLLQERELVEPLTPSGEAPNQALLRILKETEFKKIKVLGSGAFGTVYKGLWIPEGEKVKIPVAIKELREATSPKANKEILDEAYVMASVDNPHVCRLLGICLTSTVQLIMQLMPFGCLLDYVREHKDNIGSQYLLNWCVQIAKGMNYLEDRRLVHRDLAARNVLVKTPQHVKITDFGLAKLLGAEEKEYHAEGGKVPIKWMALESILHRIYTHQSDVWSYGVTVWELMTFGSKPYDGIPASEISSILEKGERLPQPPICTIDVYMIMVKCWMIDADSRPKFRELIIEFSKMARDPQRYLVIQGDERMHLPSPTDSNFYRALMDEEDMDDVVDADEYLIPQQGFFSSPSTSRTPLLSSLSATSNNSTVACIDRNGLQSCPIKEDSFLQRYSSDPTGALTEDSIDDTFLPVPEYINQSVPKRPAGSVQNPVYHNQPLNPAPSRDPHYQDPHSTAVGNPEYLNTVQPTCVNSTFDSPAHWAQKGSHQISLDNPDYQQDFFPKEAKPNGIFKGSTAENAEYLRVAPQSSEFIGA

Ephrin type-B receptor 2 = Ephrin type-B receptor 2 (Homo sapiens, UniProt P29323); test: Inhibition of EPHB2 (unknown origin) using FAM-labeled peptide as substrate preincubated for 5 to 10 mins followed by substrate/ATP addition measured after 30 to 60 mins by mobility shift assay; how it was run: as §1
CYP2C9 = CYP2C9 (Homo sapiens, UniProt P11712); test: Reversible inhibition of CYP2C9 in human liver microsomes at 10 uM after 20 mins by in presence of NADPH LC-MS/MS analysis; assay type: ADME; settings: liver microsomes
Chain of CYP2C9 (P11712 whole entry): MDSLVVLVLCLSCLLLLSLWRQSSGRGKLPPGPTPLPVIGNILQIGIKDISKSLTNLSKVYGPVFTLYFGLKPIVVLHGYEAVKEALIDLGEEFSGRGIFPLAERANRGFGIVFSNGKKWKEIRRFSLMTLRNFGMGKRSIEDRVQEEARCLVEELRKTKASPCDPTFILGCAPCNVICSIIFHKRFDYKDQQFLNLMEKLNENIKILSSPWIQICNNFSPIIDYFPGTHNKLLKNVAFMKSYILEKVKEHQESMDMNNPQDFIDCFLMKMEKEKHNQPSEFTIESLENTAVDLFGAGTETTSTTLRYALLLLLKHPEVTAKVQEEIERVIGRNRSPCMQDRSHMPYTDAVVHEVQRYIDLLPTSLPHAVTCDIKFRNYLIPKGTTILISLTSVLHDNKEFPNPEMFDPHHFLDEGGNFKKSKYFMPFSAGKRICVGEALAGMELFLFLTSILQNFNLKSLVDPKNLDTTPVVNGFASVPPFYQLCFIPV

[4] = target: Receptor tyrosine-protein kinase erbB-4 (Homo sapiens, UniProt Q15303); test: Inhibition of ERBB4 (unknown origin) using FAM-labeled peptide as substrate preincubated for 5 to 10 mins followed by substrate/ATP addition measured after 30 to 60 mins by mobility shift assay; how it was run: as §1
Mus musculus = test: Toxicity in BALB/c athymic nude mouse xenografted with human NCI-H1993 cells assessed as body weight loss at 0.1 to 10 mg/kg, po administered once daily for 3 weeks; assay type: organism-based; settings: in vivo, 504 h
How it was run: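 Female/male BALB/c nude mice (5-6 weeks, SPF). NCI-H1993 cells (7×10^6 in 140 µL) or SNU-5 cells (6×10^6 in 200 µL) injected s.c. into the right flank. Dosing started at mean tumour volume 150-250 mm³ (NCI-H1993) or 100-200 mm³ (SNU-5). Randomized, n = 7 (NCI-H1993) or 6 (SNU-5) per group. Oral dosing once daily; vehicle controls. Body weight and signs of toxicity monitored during treatment.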

[5] = Intrinsic clearance in human liver microsomes assessed per mg protein at 1 uM preincubated for 5 mins followed by NADPH addition measured after 5 to 30 mins by LC-MS/MS analysis; assay type: ADME, microsome; settings: read-out: CLH
How it was run: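 Microsomes (0.5 mg/ml) with 1 µM compound were preincubated 5 min at 37°C in 100 mM phosphate buffer pH 7.4, then started with 1 mM NADPH. Samples were taken at 0, 5, 10 and 30 min, quenched with acetonitrile/tinidazole and run by LC-MS/MS. CLint = k / microsomal protein concentration. Midazolam was the positive control.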

CYP3A4 = CYP3A4 (Homo sapiens, UniProt P08684); test: Time dependent irreversible inhibition of CYP3A4 in human liver microsomes at 10 uM preincubated with compound followed by NADPH addition by LC-MS/MS analysis; assay type: ADME; settings: liver microsomes
How it was run: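 HLM (0.2 mg/ml) with 10 µM compound were preincubated 0, 5, 10 or 20 min at 37°C with 1 mM NADPH or PBS. Substrate cocktail (halved concentrations) plus NADPH was then added for 10 min. Metabolites were measured by LC-MS/MS. Kobs is the slope of relative activity versus preincubation time.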

[6] = Clearance in Sprague-Dawley rat plasma at 1 mg/kg, iv by UPLC-MS/MS analysis; assay type: ADME, organism-based
How it was run: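 Male Sprague-Dawley rats (180-220 g) were fasted overnight with free access to water. Dosing was intravenous (n=2) or oral at 6 mg/kg (n=3). Heparinized blood was drawn from 0 to 1440 min. Plasma was frozen at -20°C, then precipitated with acetonitrile containing internal standard, centrifuged and analysed by UPLC-MS/MS.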

[7] = target: Tyrosine-protein kinase receptor UFO (Homo sapiens, UniProt P30530); test: Inhibition of Axl (unknown origin) using FAM-labeled peptide as substrate preincubated for 5 to 10 mins followed by substrate/ATP addition measured after 30 to 60 mins by mobility shift assay; how it was run: as §1
Chain of Tyrosine-protein kinase receptor UFO (P30530 whole entry): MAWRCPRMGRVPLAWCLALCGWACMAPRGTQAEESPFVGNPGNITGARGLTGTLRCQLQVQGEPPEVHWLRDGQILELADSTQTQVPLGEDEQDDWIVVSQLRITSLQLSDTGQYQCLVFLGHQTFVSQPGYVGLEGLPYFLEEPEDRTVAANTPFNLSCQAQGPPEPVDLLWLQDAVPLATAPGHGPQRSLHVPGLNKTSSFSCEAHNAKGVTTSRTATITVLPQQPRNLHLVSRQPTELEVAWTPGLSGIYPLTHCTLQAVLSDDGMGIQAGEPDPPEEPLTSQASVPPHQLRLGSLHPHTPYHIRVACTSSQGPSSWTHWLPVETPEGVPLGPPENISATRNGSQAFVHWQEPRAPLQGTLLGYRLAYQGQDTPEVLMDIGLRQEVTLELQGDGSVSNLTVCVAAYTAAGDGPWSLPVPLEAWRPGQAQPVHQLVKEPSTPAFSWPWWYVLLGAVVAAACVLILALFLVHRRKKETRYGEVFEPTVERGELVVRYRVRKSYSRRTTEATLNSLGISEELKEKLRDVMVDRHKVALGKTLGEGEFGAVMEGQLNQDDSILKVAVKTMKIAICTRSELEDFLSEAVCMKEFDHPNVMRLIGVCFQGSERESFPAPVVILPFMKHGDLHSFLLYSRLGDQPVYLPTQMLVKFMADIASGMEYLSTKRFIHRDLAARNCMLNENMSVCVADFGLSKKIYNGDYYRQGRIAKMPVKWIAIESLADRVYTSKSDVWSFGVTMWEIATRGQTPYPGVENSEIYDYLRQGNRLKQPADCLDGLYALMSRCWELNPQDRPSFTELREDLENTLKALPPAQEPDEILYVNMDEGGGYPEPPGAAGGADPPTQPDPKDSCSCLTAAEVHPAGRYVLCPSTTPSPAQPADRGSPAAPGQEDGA

[8] = target: Epidermal growth factor receptor (Homo sapiens, UniProt P00533); test: Inhibition of EGFR (unknown origin) using FAM-labeled peptide as substrate preincubated for 5 to 10 mins followed by substrate/ATP addition measured after 30 to 60 mins by mobility shift assay; how it was run: as §1
Chain of Epidermal growth factor receptor (Homo sapiens, UniProt P00533) (P00533 whole entry): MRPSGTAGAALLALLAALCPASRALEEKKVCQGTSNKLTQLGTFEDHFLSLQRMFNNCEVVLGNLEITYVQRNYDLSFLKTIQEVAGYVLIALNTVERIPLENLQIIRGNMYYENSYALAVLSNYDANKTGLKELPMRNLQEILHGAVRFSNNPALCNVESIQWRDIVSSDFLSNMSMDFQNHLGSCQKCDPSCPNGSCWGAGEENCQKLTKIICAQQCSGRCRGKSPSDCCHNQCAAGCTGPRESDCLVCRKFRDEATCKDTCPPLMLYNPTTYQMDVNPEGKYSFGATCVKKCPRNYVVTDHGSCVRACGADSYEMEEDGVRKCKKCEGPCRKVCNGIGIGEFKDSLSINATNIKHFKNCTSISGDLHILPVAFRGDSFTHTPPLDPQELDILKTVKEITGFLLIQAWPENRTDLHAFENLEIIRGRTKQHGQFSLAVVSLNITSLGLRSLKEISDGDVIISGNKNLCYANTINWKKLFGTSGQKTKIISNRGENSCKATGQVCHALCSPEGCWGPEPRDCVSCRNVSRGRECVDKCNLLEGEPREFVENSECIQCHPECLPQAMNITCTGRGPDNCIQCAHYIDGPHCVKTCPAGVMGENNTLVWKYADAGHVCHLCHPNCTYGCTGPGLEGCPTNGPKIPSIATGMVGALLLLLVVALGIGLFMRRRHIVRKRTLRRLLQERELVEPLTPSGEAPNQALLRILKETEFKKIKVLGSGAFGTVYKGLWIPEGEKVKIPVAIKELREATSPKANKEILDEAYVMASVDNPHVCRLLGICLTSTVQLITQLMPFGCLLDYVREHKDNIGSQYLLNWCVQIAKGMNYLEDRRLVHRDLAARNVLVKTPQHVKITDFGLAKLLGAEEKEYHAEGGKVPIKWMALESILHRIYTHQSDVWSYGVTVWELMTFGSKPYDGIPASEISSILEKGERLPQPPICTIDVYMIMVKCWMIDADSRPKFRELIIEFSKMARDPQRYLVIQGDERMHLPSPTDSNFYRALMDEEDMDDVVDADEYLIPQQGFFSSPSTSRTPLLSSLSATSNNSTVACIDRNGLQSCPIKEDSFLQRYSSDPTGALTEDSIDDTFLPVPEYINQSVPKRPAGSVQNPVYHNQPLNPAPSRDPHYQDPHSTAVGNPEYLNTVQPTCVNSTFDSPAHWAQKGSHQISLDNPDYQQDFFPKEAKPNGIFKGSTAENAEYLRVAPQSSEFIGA

[9] = target: Vascular endothelial growth factor receptor 2 (Homo sapiens, UniProt P35968); test: Inhibition of VEGFR2 (unknown origin) using FAM-labeled peptide as substrate preincubated for 5 to 10 mins followed by substrate/ATP addition measured after 30 to 60 mins by mobility shift assay; how it was run: as §1
[10] = target: Platelet-derived growth factor receptor beta (Homo sapiens, UniProt P09619); test: Inhibition of PDGFRbeta (unknown origin) using FAM-labeled peptide as substrate preincubated for 5 to 10 mins followed by substrate/ATP addition measured after 30 to 60 mins by mobility shift assay; how it was run: as §1
CYP2C19 = CYP2C19 (Homo sapiens, UniProt P33261); test: Reversible inhibition of CYP2C19 in human liver microsomes at 10 uM after 20 mins in presence of NADPH by LC-MS/MS analysis; assay type: ADME; settings: liver microsomes
[11] = target: Mast/stem cell growth factor receptor Kit (Homo sapiens, UniProt P10721); test: Inhibition of c-Kit (unknown origin) using FAM-labeled peptide as substrate preincubated for 5 to 10 mins followed by substrate/ATP addition measured after 30 to 60 mins by mobility shift assay; how it was run: as §1

Chain of Platelet-derived growth factor receptor alpha (P16234 whole entry): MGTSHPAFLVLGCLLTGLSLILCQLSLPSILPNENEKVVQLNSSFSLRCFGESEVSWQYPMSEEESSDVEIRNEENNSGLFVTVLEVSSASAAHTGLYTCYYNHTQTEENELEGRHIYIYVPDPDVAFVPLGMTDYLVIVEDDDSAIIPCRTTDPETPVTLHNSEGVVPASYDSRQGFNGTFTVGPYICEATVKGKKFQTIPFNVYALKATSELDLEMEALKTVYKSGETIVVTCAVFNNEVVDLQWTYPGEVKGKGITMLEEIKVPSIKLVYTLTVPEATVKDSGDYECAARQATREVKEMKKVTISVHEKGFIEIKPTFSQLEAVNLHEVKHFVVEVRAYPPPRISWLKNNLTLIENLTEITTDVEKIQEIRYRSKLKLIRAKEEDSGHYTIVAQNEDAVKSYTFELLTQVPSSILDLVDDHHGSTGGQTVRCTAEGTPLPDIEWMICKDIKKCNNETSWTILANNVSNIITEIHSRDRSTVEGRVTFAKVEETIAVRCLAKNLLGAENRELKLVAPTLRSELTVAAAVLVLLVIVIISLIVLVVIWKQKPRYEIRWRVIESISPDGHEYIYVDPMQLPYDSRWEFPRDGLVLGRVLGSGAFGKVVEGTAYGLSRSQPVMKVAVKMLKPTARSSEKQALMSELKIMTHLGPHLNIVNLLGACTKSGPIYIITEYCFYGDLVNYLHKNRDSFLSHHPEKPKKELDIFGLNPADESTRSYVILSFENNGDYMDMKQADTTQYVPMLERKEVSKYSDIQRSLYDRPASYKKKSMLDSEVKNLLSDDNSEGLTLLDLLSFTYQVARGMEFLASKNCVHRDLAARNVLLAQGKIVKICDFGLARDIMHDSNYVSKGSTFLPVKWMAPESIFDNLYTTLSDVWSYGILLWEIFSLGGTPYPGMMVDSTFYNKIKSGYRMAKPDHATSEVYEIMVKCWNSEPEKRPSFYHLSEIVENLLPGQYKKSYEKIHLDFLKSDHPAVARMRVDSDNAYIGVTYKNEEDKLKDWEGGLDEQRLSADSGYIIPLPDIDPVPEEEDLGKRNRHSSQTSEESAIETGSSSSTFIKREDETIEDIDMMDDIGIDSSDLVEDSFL

IC50 [1]: 2.36 µM | remaining at 0.5 h, 1 µM [2]: 95% | IC50 [3]: > 30 µM | IC50 (Ephrin type-B receptor 2): > 30 µM | inhibition at 20 min, 10 µM (CYP2C9): < 50% | IC50 [4]: > 30 µM | microsomal CLint at 1 µM [5]: 5 µL/min/mg | inhibition at 10 µM (CYP3A4): < 50% | clearance [6]: 9.67 mL/min/kg | IC50 [7]: 1.07 µM | IC50 [8]: > 30 µM | IC50 [9]: 18.4 µM | IC50 [10]: > 30 µM | inhibition at 20 min, 10 µM (CYP2C19): < 50% | IC50 [11]: 5.4 µM
Compound: CC(c1cc2cc(-c3cnn(C)c3)cnc2cc1F)n1nnc2ncc(-c3cnn(CCO)c3)nc21 (stereo in doubt; 14)
Activity (Mus musculus): Non-Toxic
